Results published in paper PMC6176371 (Oncology Letters, 2018).
Entries after “also recorded” stand apart in the source; their conditions may differ. Read-outs that look alike come from different tables or passages of the source.

What was measured:
[1] = tested on: KB cells; experiment: cells; assay type: cell-based; settings: Homo sapiens, read-out: IC50 ± SD
[2] = tested on: KB/VCR cells; experiment: cells; assay type: cell-based; settings: Homo sapiens, read-out: IC50 ± SD
[3] = tested on: heart tissues; experiment: TUNEL assay of heart tissues; assay type: in vivo; settings: male and female Balb/c mice
How it was run: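 Heart tissue came from the 3-week mouse study: vehicle; test compound 100 mg/kg gavage twice weekly; ADM 20 mg/kg i.p. on day 6; combination. Paraffin sections (4 µm) were stained with an in situ TUNEL kit, and positive cells were counted in three random fields per slide by light microscopy. Percent apoptotic cells was compared by one-way ANOVA with Dunnett's test.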

[4] = target: CYP3A4 (Homo sapiens, UniProt P08684); experiment: CYP inhibition in pooled human liver microsomes, CYP3A4; assay type: biochemical
[5] = tested on: Balb/c mice; experiment: Maximum tolerant dosage, single high-dose PPD12; assay type: in vivo; settings: 1 g/kg PPD12
How it was run: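 Single oral gavage of test compound at 1 g/kg to Balb/c mice to assess tolerability of a single high dose.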

[6] = target: CYP2C9 (Homo sapiens, UniProt P11712); experiment: CYP inhibition in pooled human liver microsomes, CYP2C9; assay type: biochemical
[7] = Pharmacokinetic study, oral and i.v. administration; assay type: in vivo, SD rats
How it was run: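 Adult male SD rats got a single 10 mg/kg dose by tail-vein injection or oral gavage. Blood was drawn from three rats predose and at 0.083–24 h; plasma was frozen at −80°C. Plasma was deproteinized with methanol containing 250 nM internal standard for LC/MS/MS. PK parameters came from a noncompartmental i.v.-bolus model.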

[8] = target: T1, CYP2B6 (Homo sapiens, UniProt P20813); experiment: CYP inhibition in pooled human liver microsomes, CYP2B6; assay type: biochemical; settings: CYP2B6, Bupropion hydroxylation
T1 sequence (P20813 1-491): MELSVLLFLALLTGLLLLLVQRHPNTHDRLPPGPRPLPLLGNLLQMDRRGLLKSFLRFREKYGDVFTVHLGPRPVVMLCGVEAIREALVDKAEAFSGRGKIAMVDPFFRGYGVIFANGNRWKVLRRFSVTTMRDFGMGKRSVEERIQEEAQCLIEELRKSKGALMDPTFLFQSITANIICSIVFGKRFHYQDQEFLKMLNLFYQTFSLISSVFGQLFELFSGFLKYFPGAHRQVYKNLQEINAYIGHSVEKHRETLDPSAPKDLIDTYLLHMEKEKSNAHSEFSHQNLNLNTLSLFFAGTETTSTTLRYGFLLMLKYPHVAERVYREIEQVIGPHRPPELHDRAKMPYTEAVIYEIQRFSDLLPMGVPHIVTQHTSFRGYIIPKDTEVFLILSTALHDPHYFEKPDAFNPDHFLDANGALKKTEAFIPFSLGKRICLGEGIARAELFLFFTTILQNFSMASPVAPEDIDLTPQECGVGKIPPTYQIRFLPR

[9] = target: CYP2C19 (Homo sapiens, UniProt P33261); settings: CYP2C19, S-mephenytoin4′-hydroxylation, human liver microsomes
[10] = target: CYP2D6 (Homo sapiens, UniProt P10635); experiment: CYP inhibition in pooled human liver microsomes, CYP2D6; assay type: biochemical; settings: CYP2D6, Dextromethorphandextrorphan
[11] = target: T2, CYP1A2 (Homo sapiens, UniProt P05177); experiment: CYP inhibition in pooled human liver microsomes, CYP1A2; assay type: biochemical
T2 sequence (P05177 1-516): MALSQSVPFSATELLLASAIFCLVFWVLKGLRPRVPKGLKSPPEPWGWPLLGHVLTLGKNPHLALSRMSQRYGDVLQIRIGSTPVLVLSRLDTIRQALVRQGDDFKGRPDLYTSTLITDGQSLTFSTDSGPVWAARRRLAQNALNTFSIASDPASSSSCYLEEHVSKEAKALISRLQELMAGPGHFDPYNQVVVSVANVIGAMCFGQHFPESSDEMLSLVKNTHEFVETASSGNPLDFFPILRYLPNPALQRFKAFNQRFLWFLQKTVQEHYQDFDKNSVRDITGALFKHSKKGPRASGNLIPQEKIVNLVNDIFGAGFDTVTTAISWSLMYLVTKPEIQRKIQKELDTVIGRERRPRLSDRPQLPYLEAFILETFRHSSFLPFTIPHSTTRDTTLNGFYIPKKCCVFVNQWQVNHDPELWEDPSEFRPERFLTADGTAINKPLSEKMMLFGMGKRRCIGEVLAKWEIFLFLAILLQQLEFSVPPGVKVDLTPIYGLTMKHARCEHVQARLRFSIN

[12] = target: T3, CYP2C8 (Homo sapiens, UniProt P10632); experiment: CYP inhibition in pooled human liver microsomes, CYP2C8; assay type: biochemical; settings: CYP2C8, Amodiaquine N-deethylation
T3 sequence (P10632 1-490): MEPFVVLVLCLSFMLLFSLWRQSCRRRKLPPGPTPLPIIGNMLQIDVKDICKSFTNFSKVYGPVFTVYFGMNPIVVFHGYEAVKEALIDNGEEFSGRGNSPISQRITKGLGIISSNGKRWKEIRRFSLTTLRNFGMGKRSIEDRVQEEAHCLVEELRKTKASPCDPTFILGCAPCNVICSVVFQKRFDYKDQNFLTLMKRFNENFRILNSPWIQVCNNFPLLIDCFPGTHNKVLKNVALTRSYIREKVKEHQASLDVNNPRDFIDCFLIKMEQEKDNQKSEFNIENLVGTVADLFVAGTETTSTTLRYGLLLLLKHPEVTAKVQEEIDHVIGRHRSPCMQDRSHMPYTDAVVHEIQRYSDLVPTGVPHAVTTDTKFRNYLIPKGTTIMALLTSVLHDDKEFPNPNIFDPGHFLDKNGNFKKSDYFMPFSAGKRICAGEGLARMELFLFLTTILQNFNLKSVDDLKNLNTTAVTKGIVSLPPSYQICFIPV

Chain of CYP2C9 (P11712 whole entry): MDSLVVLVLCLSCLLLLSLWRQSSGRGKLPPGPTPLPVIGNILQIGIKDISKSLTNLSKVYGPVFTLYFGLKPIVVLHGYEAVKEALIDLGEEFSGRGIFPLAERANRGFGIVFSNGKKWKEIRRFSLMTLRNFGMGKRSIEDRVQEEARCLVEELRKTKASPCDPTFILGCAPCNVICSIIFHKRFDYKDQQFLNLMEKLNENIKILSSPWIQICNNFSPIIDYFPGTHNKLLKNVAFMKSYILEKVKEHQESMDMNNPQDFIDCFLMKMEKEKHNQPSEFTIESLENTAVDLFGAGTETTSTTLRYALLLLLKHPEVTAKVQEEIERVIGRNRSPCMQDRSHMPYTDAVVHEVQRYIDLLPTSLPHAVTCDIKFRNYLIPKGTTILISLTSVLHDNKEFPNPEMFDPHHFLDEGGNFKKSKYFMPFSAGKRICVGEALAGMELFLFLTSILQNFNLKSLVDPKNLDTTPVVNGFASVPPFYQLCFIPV
Chain of CYP3A4 (P08684 whole entry): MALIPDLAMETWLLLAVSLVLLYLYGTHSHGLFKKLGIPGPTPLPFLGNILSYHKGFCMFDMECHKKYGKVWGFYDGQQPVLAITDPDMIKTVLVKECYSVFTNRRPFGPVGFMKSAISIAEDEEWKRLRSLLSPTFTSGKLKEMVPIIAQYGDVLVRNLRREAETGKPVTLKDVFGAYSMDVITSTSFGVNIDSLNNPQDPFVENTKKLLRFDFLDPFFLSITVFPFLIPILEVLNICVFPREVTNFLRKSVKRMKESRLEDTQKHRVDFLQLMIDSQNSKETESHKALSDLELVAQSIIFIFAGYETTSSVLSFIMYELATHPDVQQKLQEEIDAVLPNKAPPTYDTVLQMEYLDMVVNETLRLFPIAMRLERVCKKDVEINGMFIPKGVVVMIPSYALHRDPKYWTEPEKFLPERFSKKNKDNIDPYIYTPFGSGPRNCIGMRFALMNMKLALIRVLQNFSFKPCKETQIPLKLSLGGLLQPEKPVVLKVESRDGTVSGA
Chain of CYP2C19 (P33261 whole entry): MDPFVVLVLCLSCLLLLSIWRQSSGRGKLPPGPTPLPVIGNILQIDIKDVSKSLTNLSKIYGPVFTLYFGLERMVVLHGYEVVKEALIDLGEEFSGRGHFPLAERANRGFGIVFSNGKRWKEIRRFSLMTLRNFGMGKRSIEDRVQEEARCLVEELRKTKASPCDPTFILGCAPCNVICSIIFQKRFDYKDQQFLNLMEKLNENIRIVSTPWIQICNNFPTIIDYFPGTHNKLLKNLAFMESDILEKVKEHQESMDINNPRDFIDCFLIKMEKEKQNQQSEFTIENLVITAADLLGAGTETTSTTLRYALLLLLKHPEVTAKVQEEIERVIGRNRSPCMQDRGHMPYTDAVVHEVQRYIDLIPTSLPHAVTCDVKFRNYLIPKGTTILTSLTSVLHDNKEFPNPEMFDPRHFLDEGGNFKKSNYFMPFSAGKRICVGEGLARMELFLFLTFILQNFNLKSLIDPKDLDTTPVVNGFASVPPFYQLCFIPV
Chain of CYP2D6 (P10635 whole entry): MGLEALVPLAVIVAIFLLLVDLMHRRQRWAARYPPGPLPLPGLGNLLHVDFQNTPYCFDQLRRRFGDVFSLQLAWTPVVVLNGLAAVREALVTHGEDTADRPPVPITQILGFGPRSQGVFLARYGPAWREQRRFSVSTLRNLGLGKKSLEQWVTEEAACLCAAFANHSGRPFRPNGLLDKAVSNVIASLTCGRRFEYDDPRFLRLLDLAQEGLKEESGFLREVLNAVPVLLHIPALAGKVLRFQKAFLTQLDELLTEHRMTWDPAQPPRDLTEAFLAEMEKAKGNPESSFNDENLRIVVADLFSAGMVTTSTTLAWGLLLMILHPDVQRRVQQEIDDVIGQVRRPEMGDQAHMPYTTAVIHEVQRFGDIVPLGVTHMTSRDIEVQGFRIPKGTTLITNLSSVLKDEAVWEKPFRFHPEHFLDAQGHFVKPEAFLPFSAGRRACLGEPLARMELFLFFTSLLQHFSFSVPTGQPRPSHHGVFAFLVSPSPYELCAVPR

**Q.** Which IC50 ([1]; 24 h) does the source give for `COc1cccc2c1C(=O)c1c(O)c3c(c(O)c1C2=O)C[C@@](O)(C(=O)CO)C[C@@H]3O[C@H]1C[C@H](N)[C@H](O)[C@H](C)O1` [ADM, Adriamycin] here?
**A.** 2380 nM

**Q.** What about the IC50 ([1]; 48 h) of the same compound?
**A.** 390 nM

**Q.** What about the IC50 ([1]; 72 h) of the same compound?
**A.** 71.3 nM

**Q.** What about the IC50 ([1]; 96 h) of the same compound?
**A.** 35.1 nM

**Q.** And the IC50 ([2]; 24 h)?
**A.** 151000 nM

**Q.** What about the IC50 ([2]; 48 h) of the same compound?
**A.** 4780 nM

**Q.** And the IC50 ([2]; 72 h)?
**A.** 1520 nM

**Q.** What about the IC50 ([2]; 96 h) of the same compound?
**A.** 1190 nM

**Q.** And the “apoptotic cells in heart tissues (TUNEL) compared to the control group” value [3]?
**A.** significant increase in apoptosis

**Q.** Which results are given for `CC1(C)[C@@H](O)CC[C@]2(C)[C@H]3C[C@@H](O)[C@@H]4[C@@H]([C@@](C)(O)CCCNCc5ccccc5)CC[C@@]4(C)[C@]3(C)CC[C@@H]12` [PPD12]?
**A.** IC50 ([4]; CYP3A4, Midazolam 1′-hydroxylation): 1030 nM; IC50 ([4]; CYP3A4, Testosterone 6-β-hydroxylation): 8430 nM; lethal effects / tolerability of a single high dosage [5]: did not observe any lethal effects; also recorded: well tolerated; IC50 ([6]; CYP2C9, Diclofenac4′-hydroxylation): > 33000 nM; inhibition of CYP2C9-mediated diclofenac4′-hydroxylation ([6]; at 33 µM): negligible inhibition; oral absolute bioavailability ([7]; male SD rats, 10 mg/kg oral vs i.v.): 114.41±22.24%; bioavailability by oral administration ([7]; mouse model (so in the source)): ~100%; IC50 [8]: 2210 nM; IC50 [9]: 15000 nM; IC50 [10]: 11800 nM; IC50 ([11]; CYP1A2, Phenacetin 0-deethylation): > 33000 nM; inhibition of CYP1A2-mediated phenacetin 0-deethylation ([11]; at 33 µM): negligible inhibition; IC50 [12]: 9570 nM; apoptotic cells in heart tissues (TUNEL) compared to the control group [3]: no obvious difference in apoptotic cells
